RGS4 pot: RGS4 potentiators or activators, primary screen, cell-based, HEK293 M3R inducible RGS4, calcium flux; actives 0.92% (n = 310,000); B-score at 10 µM; carbachol calcium flux Fluo4; stronger effect = lower value;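 active means B-score of the integrated calcium signal more than 4 SD below the library mean, with starting fluorescence not abnormally high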;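 further: negative B-score means reduced calcium response which marks RGS4 activation or potentiation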
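System: HEK293 FlpIn-TREx cells, stable M3R, doxycycline-inducible RGS4. Timing: overnight RGS4 induction, 30 min dye load 37 °C, 20 min compound RT. Also added: carbachol, ECmax concentration. Measured by: Fluo4 fluorescence kinetic imaging of calcium. Evaluation: integrated calcium ratio converted to B score.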
RGS4 block: RGS4 inhibitors, primary screen, cell-based, HEK293 M3R inducible RGS4, calcium flux | Regulator of G-protein signaling 4 (Homo sapiens), P49798 | Fluo-4 calcium flux; stronger effect = higher value; triggered by carbachol at its EC20 | B-score at 10 µM | actives 0.45% (n = 310,000);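 active means B-score, a plate-corrected calcium signal, over three deviations above library mean, with baseline fluorescence within five deviations of library mean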;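 further: RGS4 expression induced by doxycycline in cells with stable M3 receptor; B-score is computed from the integrated fluorescence ratio over baseline after carbachol; higher B-score means a larger calcium signal and so more RGS4 inhibition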
Target sequence (P49798 whole entry, looked up): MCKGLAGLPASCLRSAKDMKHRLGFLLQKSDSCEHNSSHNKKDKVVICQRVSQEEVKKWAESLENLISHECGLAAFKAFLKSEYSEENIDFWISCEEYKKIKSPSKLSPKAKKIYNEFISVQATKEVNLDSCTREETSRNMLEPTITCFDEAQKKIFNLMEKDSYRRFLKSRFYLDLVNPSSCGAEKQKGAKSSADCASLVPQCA
MrgX1 PAM: positive allosteric modulators of MrgX1, primary screen, HEK293 cells, Fluo-4 calcium flux; actives 0.63% (n = 310,000); FDSS; stronger effect = higher value; AID 588675, 2011; B-score at 10 µM; Mas-related G-protein coupled receptor member X1 (Homo sapiens), Q96LB2;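 active means plate-corrected calcium response at least 3 library SD above typical, normal starting fluorescence, not activating the receptor alone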;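 further: compound read alongside a low EC10 to EC30 dose of BAM8-22 agonist; peak minus trough fluorescence over baseline measured at the second addition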
MrgX1 ag: agonists of human MrgX1 receptor, primary screen, HEK293 cells, Fluo-4 calcium flux; Mas-related G-protein coupled receptor member X1 (Homo sapiens), Q96LB2; Fluo-4 calcium fluorescence, agonist mode; stronger effect = higher value; B-score at 10 µM; actives 0.44% (n = 310,000); AID 588627, 2011;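 active means calcium response B-score plate-corrected fluorescence ratio at least 3 library SD, with starting fluorescence B-score inside 5 SD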
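Test system: HEK293 cells stably expressing human MrgX1 receptor; amount: 15,000 cells per well; doses: compound delivered in addition one of three; times: overnight plating before 1 h dye loading; detection: Fluo-4 NW calcium-flux fluorescence, kinetic read; read-out basis: B-scored fluorescence response ratio; controls: positive and negative controls per plate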
MrgX1 antag: antagonists of human MrgX1 receptor, primary screen, HEK293 cells, Fluo-4 calcium flux; BAM8-22 antagonism; stronger effect = lower value; B-score at 10 µM; actives 1.3% (n = 310,000); AID 588676, 2011;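 active means calcium-response B-score plate-corrected more than 3 library SD below zero, starting fluorescence within 5 deviations, no agonist response on first addition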;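 further: peak minus trough fluorescence over baseline after final BAM8-22 challenge near maximal dose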
* hit, by the source's call; i = inactive; · = no result given. This is a sample that favours compounds with a hit; in the whole collection about 3.5% have one here.

SMILES	RGS4 pot	RGS4 block	MrgX1 PAM	MrgX1 ag	MrgX1 antag
CCOc1ccccc1Oc1cn[nH]c1-c1ccc(O)cc1O	i	i	i	i	i
NC(=O)c1cccc(C(N)=O)n1	i	i	i	i	i
COc1cccc(/C=N/Nc2ncnc3scc(-c4ccccc4)c23)c1O	-10*	i	i	i	i
Cc1ccc(-c2c[n+](CC(=O)N3c4ccccc4Sc4ccccc43)c3n2CCC3)cc1	-8.9*	i	i	i	i
Cc1c(C(=O)Nc2ccc(Cl)cc2)c2ccccn2c1C(=O)c1ccccc1	i	i	i	i	i
CCCc1cc(=O)oc2cc(C)cc(OCC(=O)Nc3cccnc3)c12	i	i	i	i	i
Nc1ncc2c(n1)-c1ccoc1CC2	i	i	i	i	i
O=C1C(Cl)=C(NC(=O)c2ccccc2)C(=O)C(Cl)=C1NC(=O)c1ccccc1	i	7.3*	i	i	i
CN(C)S(=O)(=O)c1ccc(N2CCCC2)c(C(=O)N2CCN(c3ccc([N+](=O)[O-])cc3)CC2)c1	i	i	i	i	i
C/C(=C\C(=S)Nc1ccccc1)Nc1ccc2ccccc2c1	i	i	i	i	-4.5*
Cc1ccc(C)c(-c2cc(C(=O)Nc3cccc(C(=O)O)c3)c3ccccc3n2)c1	i	i	i	i	i
COc1ccc(-c2cc(C(=O)N3CCCCC3)c3ccccc3n2)cc1OC	i	i	i	i	i
O=C(Nc1ccc(Cl)c(Cl)c1)Nc1ccc(Br)cc1F	i	i	i	i	-5.2*
CCOC(=O)c1ccc(NCc2cccnc2)cc1	i	i	i	i	i
CN1CCc2c(sc3c2C(=O)NC(c2cn(Cc4ccccc4)c4ccccc24)N3)C1 (stereo not given)	i	i	i	29*	i
CSc1ncccc1C(=O)OCC(=O)c1cccc(Br)c1	i	i	i	i	i
COc1ccc(-c2cc(C(=O)NNC(=S)NC(=O)c3c(-c4ccccc4)noc3C)[nH]n2)cc1	i	i	i	i	i
CCc1ccc2c(c1)c(N=NC1=NC(=O)CS1)c(O)n2CC	i	5*	i	i	i
O=C(CNS(=O)(=O)c1ccc([N+](=O)[O-])cc1)N/N=C\c1ccc(O)cc1	i	i	9.1*	i	-6.1*
COC(=O)c1ccc(Cn2nnc3c(=O)[nH]c(C4CCCN(S(=O)(=O)c5cccc(Cl)c5)C4)nc32)cc1 (stereo not given)	i	i	i	i	i
C=CCOc1ccc(/C=N/NC(=O)CN2CCOCC2)cc1OCC	i	i	i	i	i
COc1ccccc1CCC(=O)OCC(=O)Nc1cccc(S(=O)(=O)N2CCCCC2)c1	i	i	i	i	-4.7*
COc1ccc(C(CNC(=O)C(=O)Nc2ccc3c(c2)OCO3)N2CCN(C)CC2)cc1 (stereo not given)	i	i	i	i	-6.2*
CCCCN1C(=O)C2(NNc3ccccc3O2)c2ccccc21 (stereo not given)	i	i	i	i	-6.1*
CCCC[n+]1c2ccccc2cc2ccccc21	i	i	i	32*	i
Cn1nccc1C(=O)N1CCN(S(=O)(=O)c2ccc(Br)s2)CC1	i	i	i	i	i
C/C(=N/Nc1ccc([N+](=O)[O-])cc1)c1c[nH]c2ccccc12	i	i	i	i	-4.9*
Cc1cc(-c2ccc(C(C)C)c(S(=O)(=O)N3CCOc4ccccc43)c2)on1	i	i	i	i	i
O=C(NC(=S)Nc1cccnc1Cl)c1ccc(Cl)cc1	i	i	9.5*	i	i
Cc1cc(C)c2cc3c(N)c(C(=O)N4CCOCC4)sc3nc2c1	i	i	i	i	i
